In brackets after ≈: the same amount, converted by molar mass.
Tests used:
[1] = tested on: Mycobacterium tuberculosis H37Rv; assay: Inhibition of Bio-A in wild type Mycobacterium tuberculosis H37Rv after 9 days
In short: (§1)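 Wild-type Mtb H37Rv was pregrown in Sauton's medium with 1 μM biotin to OD580 1.0–1.2, washed twice in biotin-free Sauton's, and seeded at OD580 0.03 without biotin. Compounds were tested at 0.2–50 μM final, with no-compound controls, at 37 °C. OD580 was read at 9 days. MIC is the concentration giving 50% inhibition. Triplicate, two biological replicates.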

[2] = tested on: Mycobacterium tuberculosis; assay: Inhibition of Bio-A underexpressed in Mycobacterium tuberculosis in presence of anhydrotetracycline after 9 days
In short: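 BioA-overexpressing or BioA-underexpressing Mtb strains were pregrown in Sauton's with 1 μM biotin, washed twice, and seeded at OD580 0.03 in biotin-free medium with 200 ng/mL anhydrotetracycline to set BioA expression. Compounds were tested at 0.2–50 μM final at 37 °C. OD580 was read after 9 days. MIC is the concentration giving 50% inhibition. Triplicate, two biological replicates.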

[3] = tested on: Mycobacterium tuberculosis H37Rv; assay: Inhibition of Bio-A in wild type Mycobacterium tuberculosis H37Rv in presence of biotin after 9 days
In short: as §1, with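 “with 1 μM biotin added.” for “without biotin.”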

[4] = tested on: Mycobacterium tuberculosis; assay: Antibacterial activity against wild type Mycobacterium tuberculosis H37Rv after 14 days; type: functional; conditions: 336 h
[5] = Inhibition of wild type Mycobacterium tuberculosis Bio-A using KAPA as substrate after 45 mins in presence of fluorescently labeled dethiobiotin tracer

| SMILES | MIC50 [1] [µM] | MIC50 [2] [µM] | also measured |
| --- | --- | --- | --- |
| CCCC(=O)N1CCN(c2ccc(C(C)=O)cc2)CC1 | > 50 | > 50 |  |
| O=C1CCc2cc(N3CCN(C(=O)c4cccc(Cl)c4)CC3)ccc21 | 4.4 (≈ 1.56 µg/mL) | 0.3 |  |
| COc1cc(Cl)cc(C(=O)N2CCN(c3ccc(C(C)=O)cc3)CC2)c1 | 28.6 (≈ 10.7 µg/mL) | 18.3 |  |
| CC(=O)c1ccc(N2CCN(C(=O)c3ccc4c(c3)OCO4)CC2)cc1 | 5.6 (≈ 1.97 µg/mL) | 0.4 | MIC90 [1]: 23.4 µM (≈ 8.25 µg/mL); MIC90 [3]: > 50 µM; MIC [4]: 26 µM (≈ 9.16 µg/mL); MIC90 [2]: 1.7 µM; IC50 [5]: 155 nM |
| CC(=O)c1ccc(-c2cn(Cc3cccc(Cl)c3)nn2)s1 | > 50 | > 50 |  |
| N#Cc1ccc(N2CCN(C(=O)c3cccc(Cl)c3)CC2)cc1 | 18.5 (≈ 6.03 µg/mL) | 44.8 |  |
| Cn1nnnc1-c1ccc(N2CCN(C(=O)c3cccc(Cl)c3)CC2)cc1 | > 50 | > 50 |  |
| Cc1noc(-c2ccc(N3CCN(C(=O)c4cccc(Cl)c4)CC3)cc2)n1 | > 50 | > 50 |  |
| CC(=O)c1ccc(N2CCN(C(=O)c3ccc4c(c3)OCCO4)CC2)cc1 | > 50 | 10.4 |  |
| CC(=O)c1ccc(N2CCN(C(=O)c3cc(Cl)cc(Cl)c3)CC2)cc1 | > 50 | > 50 |  |
| COC(=O)c1ccc(N2CCN(C(=O)c3cccc(Cl)c3)CC2)cc1 | > 50 | > 50 |  |
| CC(=O)c1ccc(N2CCC(C(=O)c3ccc4c(c3)OCO4)CC2)cc1 | > 50 | > 50 |  |
| O=C(c1cccc(Cl)c1)N1CCN(c2ccc(-c3ccno3)cc2)CC1 | 6.7 (≈ 2.46 µg/mL) | 0.4 |  |
| CC(=O)c1ccc(N2CCN(C(=O)c3cccnc3)CC2)cc1 | > 50 | 14.6 |  |
| CC(=O)c1ccc(N2CCN(C(=O)c3cncc(Cl)c3)CC2)cc1 | > 50 | > 50 |  |
| CC(=O)c1ccc(N2CCN(C(=O)c3ccc4c(c3)OCCCO4)CC2)cc1 | > 50 | 21.1 |  |
| CC(=O)c1ccc(N2CCN(C(=O)c3ccc(Cl)c(Cl)c3)CC2)cc1 | 10.2 (≈ 3.85 µg/mL) | 1.9 |  |
| O=C1OCc2cc(N3CCN(C(=O)c4cccc(Cl)c4)CC3)ccc21 | 35 (≈ 12.5 µg/mL) | 1.8 |  |

| SMILES | MIC50 [1] [µM] | MIC50 [2] [µM] | also measured |
| --- | --- | --- | --- |
| CCCCCC(=O)N1CCN(c2ccc(C(C)=O)cc2)CC1 | 8.7 (≈ 2.63 µg/mL) | 10.6 |  |
| O=C(c1cccc(Cl)c1)N1CCN(c2ccc3c(c2)COC3)CC1 | 40.8 (≈ 14 µg/mL) | 12.8 |  |
| O=C(c1cccc(Cl)c1)N1CCN(c2ccc(-c3ccccn3)cc2)CC1 | > 50 | > 50 |  |
| CC(=O)c1ccc(N2CCN(C(=O)c3cnn(C)c3)CC2)cc1 | > 50 | 11.3 |  |
| C/C(=N\O)c1ccc(N2CCN(C(=O)c3cccc(Cl)c3)CC2)cc1 | 20.4 (≈ 7.3 µg/mL) | 15.1 |  |
| CC(=O)c1ccc(-c2cn(Cc3cccc(Cl)c3)nn2)cc1 | 22 (≈ 6.86 µg/mL) | 24.4 | MIC50 [3]: > 50 µM |
| O=C(c1cccc(Cl)c1)N1CCN(c2ccc([N+](=O)[O-])cc2)CC1 | 15.4 (≈ 5.33 µg/mL) | 4.7 |  |
| CC(=O)c1ccc(N2CCC(C(=O)c3cccc(Cl)c3)CC2)cc1 | 4.1 (≈ 1.4 µg/mL) | 6.8 |  |
| CC(=O)c1ccc(N2CCN(C(=O)c3cccc(Cl)c3)CC2)s1 | 9.9 (≈ 3.45 µg/mL) | 1.1 |  |
| CCC(=O)N1CCN(c2ccc(C(C)=O)cc2)CC1 | > 50 | > 50 |  |
| CN1Cc2cc(N3CCN(C(=O)c4cccc(Cl)c4)CC3)ccc2C1=O | 15.2 (≈ 5.62 µg/mL) | 1.2 |  |
| COc1ccc(-c2ccc(N3CCN(C(=O)c4cccc(Cl)c4)CC3)cc2)nc1 | 22 (≈ 8.97 µg/mL) | 24.4 | MIC50 [3]: > 50 µM |
| CC(=O)c1cccc(N2CCN(C(=O)c3cccc(Cl)c3)CC2)c1 | > 50 | 26.6 |  |
| CC(=O)c1ccc(N2CCN(C(=O)CC(C)C)CC2)cc1 | > 50 | > 50 |  |
| CC(=O)c1ccc(N2CCN(C(=O)c3cccc(Cl)c3)CC2)cc1 | 5.1 (≈ 1.75 µg/mL) | 0.5 |  |
| CC(=O)c1ccc(N2CCN(C(=O)c3cscn3)CC2)cc1 | > 50 | > 50 |  |
| O=C1CCc2cc(N3CCN(C(=O)c4ccc5c(c4)OCO5)CC3)ccc21 | 1.7 (≈ 0.619 µg/mL) | 0.3 |  |
